Screening data from PubChem BioAssay.
SENP1 inh: SENP1 (human) catalytic domain inhibition; inhibition, % at 10 µM; AID 624204; 0.21% of 360,000 active; Q9P0U3; recombinant SENP1 catalytic domain, CyPet-SUMO1-YPet FRET cleavage;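 active = inhibition at least 30% at 10 µM, raw YFP signal under a set limit, fluorescence ratio 0.5 to 1.5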;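 also: 0% = enzyme with DMSO and 100% = no enzyme wells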
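Assay system: hSENP1 catalytic domain, recombinant. Amount: SENP1 enzyme, 20 pM final. Schedule: 50 min reaction, RT, dark. Technique: FRET, CFP and YFP emission. Control set: no-enzyme wells low, DMSO-plus-enzyme wells high control.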
SENP7 inh: blocks the human protease SENP7. 1.5% of 330,000 active. inhibition, % at 5 µM. AID 434973. recombinant SENP7, Z-RLRGG-aminoluciferin luminescence, 40 min. Q9BQF6;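 active = inhibition above about 50% at the single test dose, limit read from the data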;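 also: plate controls were DMSO with enzyme for no effect and no enzyme buffer wells for full effect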
SENP6 inh: SENP6 protease inhibition; Q9GZR1; 1.8% of 330,000 active; Recombinant SENP6 catalytic domain, aminoluciferin luminescence; inhibition, % at 10 µM;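 active = inhibition above about 50% at the single tested dose, limit read from the data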;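 also: plate controls were DMSO wells with enzyme for no effect and DMSO wells lacking enzyme for full effect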
SENP8 block-1: SENP8 (human) protease inhibition. 0.64% of 360,000 active. inhibition, % at 20 µM. Q96LD8. AID 602440. recombinant SENP8, Nedd8 substrate fluorescence; in the data active = inhibition mostly above about 40%, no sharp cut-off; inactive = mostly below about 27%
Target sequence (Q96LD8 whole entry, looked up): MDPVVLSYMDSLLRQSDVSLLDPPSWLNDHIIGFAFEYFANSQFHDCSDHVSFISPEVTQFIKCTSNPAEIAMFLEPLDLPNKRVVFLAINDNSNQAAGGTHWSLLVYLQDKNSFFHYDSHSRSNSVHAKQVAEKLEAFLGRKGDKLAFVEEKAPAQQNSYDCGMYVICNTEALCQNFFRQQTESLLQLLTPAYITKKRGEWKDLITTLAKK
HSP90 refold inh: HSP90 refolding inhibition in rabbit reticulocyte lysate; 0.91% of 290,000 active; luciferase refolding luminescence, 3 h; AID 1789; inhibition, % at 5.6 µM;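 active = inhibition above the screen-wide mean plus 3 SD, computed separately per campaign, cut at about 16% in these data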;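 also: 0% = DMSO wells and 100% = 60 µM geldanamycin wells; inhibitors lower the luminescence because luciferase stays unfolded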
SENP8 block-2: SENP8 protease inhibition. Q96LD8. inhibition, % at 10 µM. 1.2% of 330,000 active. purified SENP8, Z-RLRGG-aminoluciferin cleavage, luminescence; in the data active = inhibition above about 50%
SENP8 conf: human SENP8 inhibition, confirmed. shares compounds with SENP7 inh. Recombinant SENP8, Z-RLRGG-aminoluciferin luminescence, 60 min. inhibition, % at 12.5 µM. 40% of 6,200 active. AID 488912;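 active = mean inhibition across replicates above about 50%, limit read from the data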
SENP6 confirm: confirmation of human SENP6 protease inhibitors. AID 488915. inhibition, % at 12.5 µM. recombinant SENP6, Z-RLRGG-aminoluciferin luminescence. shares compounds with SENP7 inh. 58% of 6,200 active
SENP7 confirm: human SENP7 inhibition, confirmed | inhibition, % at 12.5 µM | 69% of 6,200 active | recombinant SENP7, Z-RLRGG-aminoluciferin luminescence, 40 min | shares compounds with SENP7 inh
Casp3 select: caspase-3 inhibition (SENP selectivity assay); shares compounds with SENP7 inh; purified caspase-3, Z-DEVD-aminoluciferin luminescence, 60 min; 60% of 6,200 active; inhibition, % at 12.5 µM;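 active = mean inhibition above about 50%, limit read from the data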;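 also: plate controls were enzyme with DMSO for no effect and wells without caspase-3 for full effect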
Target sequence (P42574 28-227 limits assumed): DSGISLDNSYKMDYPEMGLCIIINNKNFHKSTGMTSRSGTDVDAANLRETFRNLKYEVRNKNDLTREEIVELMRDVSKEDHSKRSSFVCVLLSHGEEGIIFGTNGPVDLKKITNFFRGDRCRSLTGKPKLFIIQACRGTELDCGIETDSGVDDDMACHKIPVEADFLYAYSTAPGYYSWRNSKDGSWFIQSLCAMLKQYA
SENP luc ctr: interferes with luciferase luminescence in SENP counter-screen; shares compounds with SENP7 inh; inhibition, % at 12.5 µM; Pre-incubated SENP8/Z-RLRGG-aminoluciferin, luciferase luminescence interference; 39% of 6,200 active;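 active = mean inhibition above about 50% when retested at one dose, limit read from the data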;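 also: plate controls were DMSO wells with completed reaction for no effect and substrate without enzyme for full effect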
* hit, by the source's call; i = inactive; nt = no result given. The list is not random: actives were taken first. Their share in the collection is about 2.9%.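 The calls were made as follows, unless noted: active = mean inhibition above about 50% in the one-dose retest (limit read from the data); inactive = the rest.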

SMILES	SENP1 inh	SENP7 inh	SENP6 inh	SENP8 block-1	HSP90 refold inh	SENP8 block-2	SENP8 conf	SENP6 confirm	SENP7 confirm	Casp3 select	SENP luc ctr
Cc1cc(Nc2cccc(C(=O)O)c2)n2ncnc2n1	1	-12	-15	10	4	-8	nt	nt	nt	nt	nt
CC1CCc2nc3ccc(S(=O)(=O)N4CCC(C(=O)NC(C)c5ccccc5)CC4)cc3c(C(=O)O)c2C1 (stereo not given)	-9	4	9	-13	-4	-9	nt	nt	nt	nt	nt
Cc1ccccc1-c1nnc(-c2cccc3ccccc23)o1	1	nt	nt	i	nt	nt	nt	nt	nt	nt	nt
CCOC(=O)C(=O)N(C)c1c(CC)nc2c(OCc3ccc(OC(F)F)cc3)cccn12	-1	nt	nt	23	nt	nt	nt	nt	nt	nt	nt
C(=C\c1ccccc1)/C=N/Nc1nc2ccccc2s1	-14	32	51*	-166	-2	44	32	43	42	11	41
O=C(Nc1cccnc1Cl)c1cc2ccccc2o1	4	63*	70*	14	-1	50	60*	61*	89*	81*	72*
CCn1c(O)c(C=Nc2ccccc2)sc1=S	nt	70*	81*	nt	-2	69*	44	51*	96*	61*	11
Cc1ccc2c(c1)N(CC(=O)NC(C)CCc1ccccc1)C(=O)c1cccnc1O2 (stereo not given)	-1	-14	-7	7	-3	-7	nt	nt	nt	nt	nt
O=C(Nc1sc2c(c1C(=O)O)CCCC2)c1ccc(F)cc1	0	33	88*	-66	-1	75*	88*	86*	94*	80*	78*
O=C(Nc1ccc(N2CCCCC2)cc1)c1ccc(F)cc1	2	83*	79*	12	-1	68*	11	14	20	47	10
Cc1c(NC(=O)C(C)OC(=O)/C=C/c2ccc(OC(F)F)cc2)c(=O)n(-c2ccccc2)n1C (stereo not given)	0	8	-5	0	nt	2	nt	nt	nt	nt	nt
O=C(N/N=C/c1ccc(OCc2ccccc2)cc1)c1ccncc1	1	-8	2	-12	1	-11	nt	nt	nt	nt	nt
COc1ccc(C[C@H]2CN3C(=NC[C@H]3Cc3ccccc3)N2CCNC(=O)c2ccc(C)c(Br)c2)cc1	-1	-12	-20	22	nt	-16	nt	nt	nt	nt	nt
CCOc1ccc(-c2nnc(-c3ccc(OC)cc3)o2)cc1	0	-12	-4	-432	0	-18	nt	nt	nt	nt	nt
Cc1ccc(S(=O)(=O)NC(=O)C2(C)CCN2C(=O)c2ccc(C(F)(F)F)nc2C)cc1 (stereo not given)	0	nt	nt	18	nt	nt	nt	nt	nt	nt	nt
CCOc1cc(N2CCOCC2)c(OCC)cc1NC(=O)CN1CCCC1	2	4	-14	21	-4	-3	nt	nt	nt	nt	nt
Cc1cc(C)c[n+](C2=C([O-])c3ccccc3C(=O)/C2=N\S(=O)(=O)c2cccs2)c1	0	15	55*	75*	-2	21	40	59*	22	-4	-8
O=C(Nc1cccc(Cl)c1)Nc1ccccc1C(=O)NCc1ccco1	0	76*	73*	-404	0	68*	14	47	96*	43	46
CSc1ncccc1C(=O)N1CCCC(CCC(=O)NCc2ccc(F)c(F)c2)C1 (stereo not given)	0	1	-13	10	-4	-9	nt	nt	nt	nt	nt
C=CCSc1nnc(-c2ccc(Cl)cc2Cl)o1	4	57*	60*	12	0	31	18	48	77*	56*	39
Cc1ccc(C2(C)NC(=O)N(CC(=O)Nc3cc(S(=O)(=O)N4CCOCC4)ccc3OC(C)C)C2=O)cc1 (stereo not given)	3	nt	nt	17	nt	nt	nt	nt	nt	nt	nt
Cc1nc(NNC(=O)c2ccc([N+](=O)[O-])cc2)cc(-c2ccccc2)n1	4	0	-12	17	7	2	nt	nt	nt	nt	nt
COc1cc(/C=C(\C#N)c2nc3ccccc3[nH]2)ccc1OC(=O)c1ccco1	-28	73*	75*	-428	5	83*	66*	67*	99*	86*	27
